Our source for the inhibition and TDI values is ChEMBL document CHEMBL4038281, “Competitive protein tyrosine phosphatase 1B (PTP1B) inhibitors, prenylated caged xanthones from Garcinia hanburyi and their inhibitory mechanism” (Bioorg Med Chem, 2017).

Calls of active or inactive are those of the source. No cut-off for these calls is given here.

Assay [1] has as its target T1, Tyrosine-protein phosphatase non-receptor type 1 (Homo sapiens) (UniProt P18031).
T1 sequence (whole entry): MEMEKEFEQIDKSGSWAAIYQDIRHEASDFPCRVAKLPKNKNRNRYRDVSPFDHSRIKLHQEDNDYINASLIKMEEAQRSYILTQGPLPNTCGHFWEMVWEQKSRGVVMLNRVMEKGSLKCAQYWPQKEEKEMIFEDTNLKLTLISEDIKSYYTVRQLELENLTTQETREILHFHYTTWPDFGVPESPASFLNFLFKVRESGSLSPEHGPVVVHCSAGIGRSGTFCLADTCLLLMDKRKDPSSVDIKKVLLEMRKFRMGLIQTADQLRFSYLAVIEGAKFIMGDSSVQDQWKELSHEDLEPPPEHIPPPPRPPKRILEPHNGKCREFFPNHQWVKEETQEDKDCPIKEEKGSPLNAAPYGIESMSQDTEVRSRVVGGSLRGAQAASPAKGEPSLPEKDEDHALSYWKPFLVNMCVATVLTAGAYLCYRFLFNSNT
As to conditions: 12.4 to 49.6 uM.

Assay [2] deals with T1, Tyrosine-protein phosphatase non-receptor type 1 (Homo sapiens). As to conditions: 0.47 uM.
Assay [3] shares this target. In words: Inhibition of recombinant human PTP1B (1 to 322 residues) expressed in Escherichia coli using pNPP as substrate incubated for 10 mins measured for 30 mins by spectrometric analysis. Summed up:
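Enzyme (1 mg/mL stock) was mixed with sample in DMSO and 4 mM pNPP stock in 25 mM Tris-HCl pH 7.5, 1 mM EDTA, 2 mM b-mercaptoethanol and 1 mM DTT.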

For assay [4] the target is unchanged. Conditions: 457.3 to 1829.3 uM.
Assay [5] has the same target. In words: Competitive inhibition of recombinant human PTP1B (1 to 322 residues) expressed in Escherichia coli at 52.6 to 210.6 uM using pNPP as substrate by Line-weaver burk plot method. Summed up: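 PTP1B activity was followed by pNPP hydrolysis at 405 nm in 25 mM Tris-HCl pH 7.5 with 1 mM EDTA, 2 mM b-mercaptoethanol and 1 mM DTT, at 37 °C, with compound added in DMSO. Initial velocities were taken across substrate and inhibitor concentrations. Km and Vmax came from Lineweaver-Burk plots, with Dixon plots also used, and the Kik/Kiv ratio was calculated after Yang et al.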

Assay [6] has the same target. Kind of assay: Competitive inhibition of recombinant human PTP1B (1 to 322 residues) expressed in Escherichia coli at 11.8 to 47.2 uM using pNPP as substrate by Line-weaver burk plot method. Put shortly: (§1)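 Kinetics with pNPP substrate in 25 mM Tris-HCl (pH 7.5), 1 mM EDTA, 2 mM b-mercaptoethanol, 1 mM DTT, 37 °C. Initial velocities were recorded at several substrate and inhibitor concentrations and read at 405 nm. Vmax and Km came from Lineweaver-Burk plots, and the Kik/Kiv ratio was calculated per Yang et al.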

Assay [7] has the same target. Conditions: 11.7 to 47.1 uM.
Assay [8] has the same target. Kind of assay: Competitive inhibition of recombinant human PTP1B (1 to 322 residues) expressed in Escherichia coli at 99.4 to 397.8 uM using pNPP as substrate by Line-weaver burk plot method. Summed up: as §1
For assay [9] the target is unchanged. Conditions: 49.5 to 198.1 uM.

In the case of `CC(C)=CCC[C@]1(C)C=Cc2c(O)c3c(c(CC=C(C)C)c2O1)O[C@]12C(=C[C@@H]4C[C@H]1C(C)(C)O[C@@]2(C/C=C(/C)C(=O)O)C4=O)C3=O`, in assay [1], the inhibition entry is “Active”. The TDI entry in [2] was “Active”. Moreover, in assay [3], the inhibition entry was “Dose-dependent effect”.
In the case of `CC(C)=CCc1c2c(c(O)c3c1O[C@]14C(=C[C@@H]5C[C@H]1C(C)(C)O[C@@]4(/C=C(/C)CO)C5=O)C3=O)C=CC(C)(C)O2`, in assay [4], the inhibition result was “Active”. The inhibition entry in assay [3] is “Dose-dependent effect”.
Turning to `CO[C@@H]1C2C(=O)c3c(O)c4c(c(CC=C(C)C)c3O[C@@]23[C@H]2C[C@@H]1C(=O)[C@]3(C/C=C(/C)C(=O)O)OC2(C)C)OC(C)(C)C=C4` (stereo not given in full), in [5], the inhibition result is “Active”. Besides, the inhibition entry in assay [3] is “Dose-dependent effect”.
Turning to `CO[C@@H]1C2C(=O)c3c(O)c4c(c(CC=C(C)C)c3O[C@@]23[C@H]2C[C@@H]1C(=O)[C@]3(C/C=C(/C)C(=O)O)OC2(C)C)O[C@](C)(CCC=C(C)C)C=C4` (stereo not given in full), the inhibition entry in assay [3] was “Dose-dependent effect”. Moreover, the inhibition entry in [6] was “Active”.
Regarding `CO[C@@H]1C2C(=O)c3c(O)c(C/C=C(\C)CCC=C(C)C)c(O)c(CC=C(C)C)c3O[C@@]23[C@H]2C[C@@H]1C(=O)[C@]3(C/C=C(/C)C(=O)O)OC2(C)C` (stereo not given in full), the inhibition result in assay [7] is “Active”. The inhibition entry in assay [3] is “Dose-dependent effect”.
On to `COC1=C2C(=O)c3c(O)c4c(c(CC=C(C)C)c3O[C@@]23[C@H]2C[C@@H]1C(=O)[C@]3(CC=C(C)C)OC2(C)C)O[C@](C)(CCC=C(C)C)C=C4`, for which the inhibition result in assay [8] is “Active”. Moreover, in [3], the inhibition entry was “Dose-dependent effect”.
Consider `CC(C)=CCC/C(C)=C/Cc1c(O)c(CC=C(C)C)c2c(c1O)C(=O)C1=C[C@@H]3C[C@H]4C(C)(C)O[C@@](C/C=C(/C)C(=O)O)(C3=O)[C@@]14O2`, for which the inhibition entry in assay [9] was “Active”. Besides, the inhibition result in assay [3] is “Dose-dependent effect”.
